Reference: PubChem BioAssay AID540348 (Broad Institute, 2011)
Active and inactive are the calls of the source.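 The calls were made as follows: active = inhibitors whose fitted half-maximal dose is at most ten times the top tested dose; inconclusive = flat curve with 30 to 70% inhibition, or a poor fit; inactive = the rest.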

How the values were obtained:
[1] = test system: SK-MEL-5 TRPM1 promoter luciferase reporter, 24 h; experiment: suppression of TRPM1 promoter luciferase signal, dose response, MITF project, SK-MEL-5 cells, dry powder samples (AID 540348)
Method in brief: (§1)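 Assay system: SK-MEL-5 melanoma cells with stable TRPM1 promoter–luciferase reporter; Buffer or medium: phenol red-free DMEM with 10% iFBS; Compound: dry-powder compounds tested as a dose series; Times: cell plating one day before dosing, 24 h compound exposure at 37 °C; Detection: Steady-Glo luminescence after 5 min at room temperature, 0.5 s per well.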

[2] = as above; conditions: SK-MEL-5 TRPM1 promoter luciferase reporter, 24 h; at 35 µM (top of the series)
Method in brief: as §1

## O=C(CNc1cccc2ccccc12)N/N=C/c1ccc([N+](=O)[O-])o1
[1]
  AC50: 2.42 µM

## CCN1c2ccccc2NC2N=C(OC)C(c3ccccc3)C21 (centres undefined)
[1]
  AC50: 0.808 µM

## CC1CCN(CC(CS(=O)(=O)c2ccc([N+](=O)[O-])cc2)N2CCC(C)CC2)CC1 (centres undefined)
[1]
  AC50: 5.58 µM

## Cc1nc2ccccc2n1/N=C/c1ccc([N+](=O)[O-])s1
[1]
  AC50: 2.88 µM

## Cc1ccc(C(O)(c2ccc(C)c(C)c2)C2CN3CCC2CC3)cc1C (centres undefined)
[2]
  activity change, negative = inhibition: -51% (inactive)

## C=CCNC1=C(Cl)C(=O)c2ccccc2C1=O
[1]
  AC50: 0.905 µM

## CCN1CCN(C2=C(NS(=O)(=O)c3ccc(Br)cc3)C(=O)c3ccccc3C2=O)CC1
[1]
  AC50: 2.09 µM

## CC1=NNC(=O)/C1=C\c1cn(-c2ccccc2)nc1-c1ccc(F)cc1
[2]
  activity change, negative = inhibition: -106% (inactive)

## O=C(Cn1ncc(Cl)c(Cl)c1=O)N1CCc2ccccc21
[1]
  AC50: 4.69 µM

## O=C(COc1ccccc1)N/N=C/c1ccc([N+](=O)[O-])o1
[1]
  AC50: 2.6 µM

## COc1cc2c(cc1OC)C(c1ccccc1)N(C(=O)CCl)CC2 (centres undefined)
[1]
  AC50: 5.19 µM

## CC(C)C(CCNC1CCN(C)CC1)c1ccc(Cl)cc1 (centres undefined)
[1]
  AC50: 10.6 µM

## CC1CCCCC1NC(=O)/C(C#N)=C/C=C/c1ccccc1[N+](=O)[O-] (centres undefined)
[1]
  AC50: 7.3 µM

## CN(C)CCCNC(=O)/C(=C\c1ccc(-c2ccc(Br)cc2)o1)NC(=O)c1ccccc1
[1]
  AC50: 12.2 µM

## Cc1ccc(C(C)C)c(OCc2nn(CC(=O)c3ccc(Cl)cc3)c3[n+]2CCCCC3)c1
[1]
  AC50: 13.8 µM

## Cc1[nH]c2ccccc2c1C(=O)CCl
[2]
  activity change, negative = inhibition: -106% (inactive)

## COc1ccc(S(=O)(=O)N(C(C)=O)c2ccc(OC(C)=O)c3ccccc23)cc1[N+](=O)[O-]
[1]
  AC50: 2.87 µM

## O=c1c(Cl)c2oc3ccccc3nc-2c2ccccc12
[1]
  AC50: 6.17 µM

## O=C(Nc1ccc(-c2nc3ncccc3o2)cc1)c1ccc([N+](=O)[O-])o1
[1]
  AC50: 8.55 µM

## CCN1CCCC1CNC(=O)c1ccc2c(c1)NC(=O)/C(=C\c1ccc(C)cc1)S2 (centres undefined)
[2]
  activity change, negative = inhibition: -106% (inactive)

## N=c1n(CCN2CCCC2)c2ccccc2n1CC(O)c1ccc(Cl)c(Cl)c1 (centres undefined)
[2]
  activity change, negative = inhibition: -109% (inactive)

## Cc1ccc(C(=O)N/N=C/c2ccc([N+](=O)[O-])s2)cc1
[1]
  AC50: 5.75 µM

## CC1CN(C(=O)CCC(=O)NCCCN2CCC(Cc3ccccc3)CC2)c2cc(Cl)ccc2O1 (centres undefined)
[2]
  activity change, negative = inhibition: -105% (inactive)

## O=C(Nc1ccc(N2CCN(C(=O)c3ccccc3)CC2)cc1)c1ccc([N+](=O)[O-])o1
[1]
  AC50: 9.85 µM

## Cc1cc(C(C)(C)C)cc(C)c1Cn1c2[n+](c3ccc(C(F)(F)F)cc31)CCCCC2
[1]
  AC50: 9.42 µM

## CC1(C)CC(NC(=O)c2ccc(Cl)c(S(=O)(=O)N(Cc3ccccc3)c3ccccc3)c2)CC(C)(C)N1
[1]
  AC50: 6.34 µM

## CCN(CC)CCNC(=O)c1c(C)n(-c2ccccc2)c2cc(Br)c(OC)cc12
[2]
  activity change, negative = inhibition: -94.1% (inactive)

## COc1cc(/C=N/NC(N)=O)c(Br)cc1OCC(=O)Nc1ccccc1C
[1]
  AC50: 17.7 µM

## Cc1oc(-c2ccc(Cl)cc2)nc1CN1CCC(C(=O)NCCCN2CCCC(C)C2)CC1 (centres undefined)
[2]
  activity change, negative = inhibition: -104% (inactive)
